B1: tRNA (parent)
chain: GUUCCGUUGGCGUAAUGGUAACGCGUCUCCCUCCUAAGGAGAAGACUGCGGGUUCGAGUCCCGUACGGAACG

Variants of: B1
Assay: yeast fitness, log relative to wild type (ln ratio); higher = fitter; tRNA-Arg(CCU), competitive growth, 37 C, 1 M NaCl
Method in brief: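 BY4742 cells without the chromosomal tRNA-Arg(CCU) gene carried a combinatorial variant library on a HIS3 centromeric plasmid, from two independent transformations. After 4 generations in SC-HIS at 30 °C, pools spent ~6.5 generations (~26.5 h) in SC-HIS 1M NaCl at 37 °C, giving three outputs per input, and 125 bp paired-end Illumina reads counted the variants. Fitness is the natural log of each genotype's generations over the wild type's, with generations taken as OD-scaled log2 output/input frequency weighted by inverse variance across replicates.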

| Variant | yeast fitness (ln) |
| --- | --- |
| C66A C71U | -0.0269 |
| A43C C66A A70U C71U | -0.268 |
| C46U C66A A69G A70G | -0.0653 |
| C46U C66A A69G A70U | -0.0373 |
| A43C C66A A69G A70G C71U | -0.159 |
| A43C C66U A69G | -0.174 |
| C46U C66U C71U | -0.0591 |
| A43C C46U A70U | -0.00645 |
| A43C C46U A70G | -0.00498 |
| A43C A69G | -0.0224 |
| A43C C66U A69G C71U | -0.436 |
| A43C C46U C66U A69G A70G | -0.117 |
| A43C C46U C66U A69G A70U | -0.121 |
| C46U C66U A69G A70U C71U | -0.332 |
| A43C C66A C71U | -0.117 |
| A43C C46U C66U A69G C71U | -0.273 |
| A43C C46U A69G A70U C71U | -0.273 |
| A43C C46U A70G C71U | -0.168 |
| A43C C66A A70G C71U | -0.105 |
| A43C A70G C71U | -0.164 |
| A43C C66A | -0.0164 |
| A43C C66U | -0.178 |
| C46U | 0.0114 |
| A43C C66A A69G A70U | -0.153 |
| A43C C66A A69G A70G | -0.154 |
| C27U C66U A70U C71U | -0.276 |

| Variant | yeast fitness (ln) |
| --- | --- |
| C46U C66A C71U | -0.0724 |
| A43C A69G C71U | -0.138 |
| C66U A69G A70U C71U | -0.339 |
| A43C C66U A70U | -0.105 |
| A43C C66U A70G | -0.0981 |
| A43C C66A A69G A70U C71U | -0.398 |
| A43C C46U C66U A69G | -0.172 |
| C46U C66U A70U C71U | -0.148 |
| A43C C46U C66A A69G C71U | -0.26 |
| C66A A69G C71U | -0.108 |
| C66A A70G C71U | -0.0666 |
| C66A A69G A70U | -0.0115 |
| C66A A69G A70G | -0.0347 |
| A43C C46U C66A A70U C71U | -0.128 |
| A69G A70U C71U | -0.162 |
| A43C A69G A70G C71U | -0.0742 |
| C66A A70U | -0.00405 |
| C66A A70G | -0.0114 |
| A43C | 0.000879 |
| C46U C66A A70U | 0.00705 |
| C46U C66A A70G | -0.0456 |
| C66A A69G A70U C71U | -0.32 |
| C66U A70G C71U | -0.0554 |
| A43C C66U A69G A70U C71U | -0.365 |
| C46U A69G | -0.00396 |
| A43C C46U C66U A70U C71U | -0.211 |

| Variant | yeast fitness (ln) |
| --- | --- |
| A43C C66U A70U C71U | -0.358 |
| C46U A69G A70U C71U | -0.138 |
| C27U C66U A70G C71U | -0.183 |
| A43C C46U C66U A70G C71U | -0.149 |
| A43C A69G A70U | -0.0328 |
| A43C A69G A70G | -0.0594 |
| A43C C46U | 0.00767 |
| A43C C46U C66A C71U | -0.0684 |
| C27U C66U A69G A70U C71U | -0.369 |
| A43C A70U C71U | -0.0836 |
| A70U C71U | -0.0899 |
| A69G A70U | -0.0431 |
| A69G A70G | -0.0138 |
| C27U C71U | -0.0403 |
| A70G C71U | -0.0739 |
| C46U C66U A70G | -0.0429 |
| C46U C66U A70U | -0.103 |
| C46U A69G A70G C71U | -0.237 |
| C66A A69G | -0.0295 |
| C27U C66U A69G A70U | -0.143 |
| C27U C66U A69G A70G | -0.19 |
| C66U A70U C71U | -0.135 |
| C46U A69G C71U | -0.00543 |
| C46U C71U | -0.00784 |
| A43C C46U C66A A69G A70G C71U | -0.103 |
| C66U C71U | -0.173 |

| Variant | yeast fitness (ln) |
| --- | --- |
| C27U C66U A69G C71U | -0.313 |
| C46U C66A A70G C71U | -0.0671 |
| A43C C46U C66A A70G | 0.00409 |
| A43C C46U C66A A70U | -0.0196 |
| C46U C66A A69G A70U C71U | -0.282 |
| A43C C66A A69G C71U | -0.226 |
| C66A | -0.00943 |
| C66U | -0.017 |
| A69G C71U | -0.0165 |
| C66U A69G C71U | -0.166 |
| C66U A70G | -0.0949 |
| C66U A70U | -0.0848 |
| C46U C66U A69G A70U | -0.0707 |
| C46U C66U A69G A70G | -0.216 |
| A43C C46U A69G A70G C71U | -0.0835 |
| A43C C46U C66U | -0.0822 |
| A43C C46U C66A | -0.0152 |
| C46U C66A A69G A70G C71U | -0.0571 |
| C46U C66A A70U C71U | -0.022 |
| A43C C46U C66A A70G C71U | -0.0713 |
| C46U C66U A69G | -0.104 |
| C46U A69G A70U | -0.0401 |
| C46U A69G A70G | -0.0172 |
| A43C C46U C66A A69G A70U C71U | -0.341 |
| A43C C46U C66U A69G A70G C71U | -0.158 |
| C46U A70G C71U | -0.0663 |

| Variant | yeast fitness (ln) |
| --- | --- |
| A43C C71U | -0.038 |
| A43C C46U C66U A69G A70U C71U | -0.356 |
| C66A A69G A70G C71U | -0.0757 |
| C66U A69G A70G | -0.0718 |
| C66U A69G A70U | -0.0858 |
| C71U | -0.00399 |
| A43C C66U C71U | -0.206 |
| C46U A70U C71U | -0.129 |
| A43C C46U A69G C71U | -0.0511 |
| C27U C66A C71U | -0.117 |
| A70U | 0.00232 |
| A70G | -0.00424 |
| A43C C66U A69G A70G | -0.166 |
| A43C C66U A69G A70U | -0.224 |
| A43C C66A A70G | -0.0269 |
| A43C C66A A70U | -0.0764 |
| C46U C66U A69G C71U | -0.396 |
| C27U C66A A70U C71U | -0.182 |
| C27U C66U A69G | -0.241 |
| C46U C66U A69G A70G C71U | -0.084 |
| A69G A70G C71U | -0.222 |
| A43C C46U A69G | 0.00452 |
| A43C C46U C66U C71U | -0.115 |
| A43C C46U C66U A70G | -0.0608 |
| A43C C46U C66U A70U | -0.0743 |
| C27U C66U C71U | -0.173 |

| Variant | yeast fitness (ln) |
| --- | --- |
| A69G | -0.00462 |
| C27U C66U A69G A70G C71U | -0.262 |
| C27U C66U | -0.134 |
| C27U C66U A70G | -0.116 |
| C27U C66U A70U | -0.0893 |
| C46U C66A A69G C71U | -0.0675 |
| A43C A70U | -0.0384 |
| A43C A70G | -0.022 |
| A43C C46U A70U C71U | -0.131 |
| A43C A69G A70U C71U | -0.337 |
| A43C C46U A69G A70G | -0.0166 |
| A43C C46U A69G A70U | -0.133 |
| C46U C66U A70G C71U | -0.0752 |
| A43C C46U C66A A69G A70G | -0.0183 |
| A43C C46U C66A A69G A70U | -0.0398 |
| C46U C66U | -0.000909 |
| C46U C66A | -0.0399 |
| A43C C66U A70G C71U | -0.156 |
| C66A A70U C71U | -0.0544 |
| A43C C66U A69G A70G C71U | -0.22 |
| C46U A70U | 0.00508 |
| C46U A70G | -0.00475 |
| C66U A69G A70G C71U | -0.106 |
| C66U A69G | -0.168 |
| A43C C46U C71U | -0.00724 |
